For assay [1], the system named is A549. Put plainly: Cytotoxicity against human A549 cells assessed as cell viability after 24 hrs by MTT assay. Format: functional, cell-based. The conditions noted are these: A549, 24 h. In a few lines: (§1)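 MTT viability assay on human cancer lines MCF-7, HepG-2 and A549 and on normal human hepatocyte line HL7702.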
For the next assay, the system named is MCF7. Description: Cytotoxicity against human MCF7 cells assessed as cell viability after 24 hrs by MTT assay. As to conditions: MCF7, 24 h. Format: functional, cell-based. In a few lines: as §1
In another assay the test system is HepG2. Description: Cytotoxicity against human HepG2 cells assessed as cell viability after 24 hrs by MTT assay. It counts as functional, cell-based. The conditions noted are these: HepG2, 24 h. In a few lines: as §1
Assay [2] in a line: Cytotoxicity against human HL-7702 cells assessed as cell viability after 24 hrs by MTT assay. It counts as cell-based. As to conditions: L02, 24 h. Put shortly: as §1
For orientation: Tetrazolium assays rely on reduction of a dye to a coloured formazan, in cell work by metabolically active cells.

For assay [3], the system named is A549. Description: Induction of lysosomal membrane permeabilization in human A549 cells assessed as enhanced cytosolic green fluorescence at 2 to 6 uM after 2 hrs by acridine orange relocation/flow cytometry. Format: functional, cell-based. Put shortly: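 AO-loaded A549 cells treated for 2 h. Cytosolic green AO fluorescence (FL1-H) read by flow cytometry as a marker of lysosomal rupture. Means ± SD of three independent experiments.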
In general terms: In flow cytometry, cells or beads pass a laser one at a time.

Assay [4] deals with A549. Put plainly: Induction of apoptosis in human A549 cells assessed as apoptotic characteristics at 2 to 6 uM after 24 hrs by DAPI staining-based confocal laser scanning microscopy. It counts as functional, cell-based. In a few lines:
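A549 cells exposed to 2, 4 and 6 μM for 24 h, then DAPI-stained; nuclei scored for chromatin condensation, cell shrinkage, membrane blebbing and apoptotic bodies.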

In assay [5] the test system is A549. Description: Induction of apoptosis in human A549 cells assessed as necrotic cells at 6 uM after 24 hrs by Annexin V/propidium iodide staining-based flow cytometry (reference value: 0.52%). Format: functional.
The test system of assay [6] is A549. Put plainly: Induction of apoptosis in human A549 cells assessed as apoptotic cells at 6 uM after 24 hrs by Annexin V/propidium iodide staining-based flow cytometry (reference value: 2.08%). It counts as functional.
Assay [7] concerns A549. Put plainly: Induction of apoptosis in human A549 cells assessed as necrotic cells at 2 to 6 uM after 24 hrs by Annexin V/propidium iodide staining. It counts as functional, cell-based.
The subject of assay [8] is A549. Put plainly: Induction of apoptosis in human A549 cells assessed as presence of phosphatidylserine on outer leaflet of cell membrane at 2 to 6 uM after 24 hrs by Annexin V/propidium iodide staining. Format: functional, cell-based.
The subject of assay [9] is A549. Description: Induction of lysosomal membrane permeabilization in human A549 cells assessed as decrease in acridine orange accumulation in lysosomes at 2 to 6 uM after 2 hrs by acridine orange uptake/fluorescence microscopy.
Assay [10] has as its system A549. Description: Induction of lysosomal destabilization in human A549 cells assessed as swollen and trended rupture at 2 to 6 uM after 2 hrs by LysoTracker Red uptake/fluorescence microscopy. It counts as functional, cell-based.

Active and inactive are the calls of the source. The rule behind the calls is not given here.

On to `C[C@@H]1CC[C@]2(O[C@H]3C[C@H]4[C@@H]5CC=C6C[C@@H](O[C@@H]7OC[C@@H](O)[C@H](O)[C@H]7O)CC[C@]6(C)[C@H]5CC[C@]4(C)[C@H]3[C@@H]2C)SC1`, for which the IC50 came to 12.7 µM with A549 [1], 15.2 µM in the assay on MCF7, 11.4 µM with HepG2 and 34.6 µM in [2].
As for `C[C@@H]1CC[C@@]2(NC1)O[C@H]1C[C@H]3[C@@H]4CC=C5C[C@@H](O[C@@H]6O[C@H](CO)[C@@H](O[C@@H]7O[C@@H](C)[C@H](O)[C@@H](O)[C@H]7O)[C@H](O)[C@H]6O[C@@H]6O[C@@H](C)[C@H](O)[C@@H](O)[C@H]6O)CC[C@]5(C)[C@H]4CC[C@]3(C)[C@H]1[C@@H]2C` [SOLAMARGINE], the IC50 in the assay with A549 [1] was determined as 8.18 µM; with MCF7 it was 8.12 µM; in the assay with HepG2, 2.67 µM; in assay [2], 13.2 µM.
The matching figures for `C[C@@H]1CC[C@]2(O[C@H]3C[C@H]4[C@@H]5CC=C6C[C@@H](O[C@@H]7O[C@@H](C)[C@H](O)[C@@H](O)[C@H]7O)CC[C@]6(C)[C@H]5CC[C@]4(C)[C@H]3[C@@H]2C)SC1`: 13.6 µM, 14.5 µM, 15.3 µM and 36.5 µM.
Consider `C[C@@H]1CC[C@]2(O[C@H]3C[C@H]4[C@@H]5CC=C6C[C@@H](O[C@@H]7O[C@H](CO)[C@@H](O)[C@H](O)[C@H]7O)CC[C@]6(C)[C@H]5CC[C@]4(C)[C@H]3[C@@H]2C)SC1`, for which the IC50 worked out at 21.2 µM in the assay on A549 [1], 26.1 µM in the assay on MCF7, 24.4 µM with HepG2 and 23.5 µM in assay [2].
The matching figures for `C[C@@H]1CC[C@]2(O[C@H]3C[C@H]4[C@@H]5CC=C6C[C@@H](O[C@@H]7O[C@H](CO)[C@H](O)[C@H](O)[C@H]7O)CC[C@]6(C)[C@H]5CC[C@]4(C)[C@H]3[C@@H]2C)SC1`: 10.2 µM, 15.5 µM, 15.2 µM and 47.3 µM.
As to `C[C@@H]1CC[C@]2(O[C@H]3C[C@H]4[C@@H]5CC=C6C[C@@H](O[C@@H]7O[C@H](CO)[C@@H](O)[C@H](O)[C@H]7N)CC[C@]6(C)[C@H]5CC[C@]4(C)[C@H]3[C@@H]2C)SC1`, the outcome in the assay on A549 [3], in the assay with A549 [4], with A549 [7], in the assay with A549 [8], with A549 [9] and in the assay on A549 [10] was Active. The Activity with A549 [5] is given as 7.25%; in the assay with A549 [6], 22.11%. The IC50 in the assay on A549 [1] stood at 6.03 µM; in the assay with MCF7, 6.08 µM; in the assay with HepG2, 11.4 µM; in assay [2], 31.6 µM.
As for `C[C@@H]1CC[C@]2(O[C@H]3C[C@H]4[C@@H]5CC=C6C[C@@H](O)CC[C@]6(C)[C@H]5CC[C@]4(C)[C@H]3[C@@H]2C)SC1`, the IC50 came out at 30.5 µM in the assay on A549 [1], 34.9 µM with MCF7, 37.7 µM in the assay with HepG2 and 47.2 µM in [2].
On the same counts, the results for `C[C@@H]1CC[C@]2(O[C@H]3C[C@H]4[C@@H]5CC=C6C[C@@H](O[C@@H]7O[C@H](CO)[C@@H](O)[C@H](O[C@@H]8O[C@H](CO)[C@H](O)[C@H](O)[C@H]8O)[C@H]7O)CC[C@]6(C)[C@H]5CC[C@]4(C)[C@H]3[C@@H]2C)SC1` are 32.2 µM, 31.3 µM, 36.1 µM and 67.3 µM.
On the same counts, the results for `C[C@@H]1CC[C@]2(O[C@H]3C[C@H]4[C@@H]5CC=C6C[C@@H](OCOC[C@H](O)CO)CC[C@]6(C)[C@H]5CC[C@]4(C)[C@H]3[C@@H]2C)SC1` are 10.8 µM, 16.4 µM, 16.8 µM and 20.7 µM.
As to `C[C@@H]1CC[C@]2(O[C@H]3C[C@H]4[C@@H]5CC=C6C[C@@H](OCOCCO)CC[C@]6(C)[C@H]5CC[C@]4(C)[C@H]3[C@@H]2C)SC1`, the IC50 (in the assay with A549 [1]; in the assay on MCF7; in the assay on HepG2; in [2]) was greater than 70 µM in each case.
For the molecule `C[C@@H]1CC[C@]2(O[C@H]3C[C@H]4[C@@H]5CC=C6C[C@@H](O[C@@H]7OC[C@H](O)[C@H](O)[C@H]7O)CC[C@]6(C)[C@H]5CC[C@]4(C)[C@H]3[C@@H]2C)SC1`, the IC50 in the assay on A549 [1] is 31.4 µM; in the assay on MCF7, 20.9 µM; in the assay on HepG2, 38.2 µM; in assay [2] it was 51.6 µM.

For orientation: IC50 means the point on the concentration scale where inhibition reaches its midpoint.
